# Results from ChEMBL document CHEMBL1123248, “Chiral DNA gyrase inhibitors. 1. Synthesis and antimicrobial activity of the enantiomers of 6-fluoro-7-(1-piperazinyl)-1-(2'-trans-phenyl-1'-cyclopropyl)-1, 4-dihydro-4-oxoquinoline-3-carboxylic acid” (1986).
# Experiments:
# Type in all cases: functional
# Klebsiella aerogenes [1] = test: The compound was tested for its antimicrobial activity against Enterobacter aerogenes ATCC 13048 (Ea) strain.
# Summary of the method: (§1)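 MIC by twofold serial agar dilution in brain-heart infusion agar.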
# Escherichia coli [2] = test: The compound was tested for inhibition constant against DNA gyrase isolated from Escherichia coli
# Escherichia coli [3] = test: (§2) The compound was tested for its antimicrobial activity against Escherichia coli juhl (Ec) strain.
# Summary of the method: (§3)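 MICs were determined by twofold agar dilution on brain-heart infusion agar.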
# Klebsiella pneumoniae [4] = test: The compound was tested for its antimicrobial activity against Klebsiella pneumoniae 8045 (Kp) strain; summary of the method: as §3
# Micrococcus luteus [5] = test: The compound was tested for inhibition constant against DNA gyrase isolated from micrococcus luteus
# Pseudomonas aeruginosa [6] = test: The compound was tested evaluated for its antimicrobial activity against Pseudomonas aeruginosa ( Pa(K)) strain; summary of the method: as §3
# Pseudomonas aeruginosa [7] = test: The compound was tested evaluated for its antimicrobial activity against Pseudomonas aeruginosa A5007 (Pa(5)) strain.; summary of the method: as §3
# Streptococcus pyogenes [8] = test: The compound was tested for its antimicrobial activity against Streptococcus pyogenes 930 (Sp) strain; summary of the method: as §3
# Staphylococcus aureus [9] = test: The compound was tested for its antimicrobial activity against Staphylococcus aureus CMX 68613 (Sa) strain.; summary of the method: as §1
# Enterococcus faecium [10] = test: The compound was tested for its antimicrobial activity against Streptococcus faecium ATCC 8043 (Sf) strain; summary of the method: as §3
# [11] = system: Staphylococcus epidermidis; test: (§4) The compound was tested for its antimicrobial activity against Staphylococcus epidermidis 3519 (Se) strain; summary of the method: as §1
# Staphylococcus aureus [12] = test: The compound was tested for its antimicrobial activity against Staphylococcus aureus ATCC 6538P (Sa(A)) strain; summary of the method: as §3
# Acinetobacter [13] = test: The compound was tested for its antimicrobial activity against Acinetobacter sp. CMX 669 (A) strain; summary of the method: as §3
# Micrococcus luteus [14] = test: The compound was tested for its antimicrobial activity against Micrococcus luteus (MI) strain; summary of the method: as §3
# Escherichia coli [15] = test: as §2; summary of the method: as §1; remark: listed apart in the source
# [16] = system: Staphylococcus epidermidis; test: The compound was tested for its antimicrobial activity against Staphylococcus epidermidis 3519 (Se) strain.; summary of the method: as §1
# Streptococcus pyogenes [17] = test: The compound was tested for its antimicrobial activity against Streptococcus pyogenes 930 (Sp) strain.; summary of the method: as §1
# Enterococcus faecium [18] = test: The compound was tested for its antimicrobial activity against Streptococcus faecium ATCC 8043 (Sf) strain.; summary of the method: as §1
# Acinetobacter [19] = test: The compound was tested for its antimicrobial activity against Acinetobacter sp. CMX 669 (A) strain.; summary of the method: as §1
# Pseudomonas aeruginosa [20] = test: The compound was tested evaluated for its antimicrobial activity against Pseudomonas aeruginosa ( Pa(K)) strain.; summary of the method: as §1
# Escherichia coli [21] = test: The compound was tested for its antimicrobial activity against Escherichia coli juhl (Ec) strain; summary of the method: as §3
# Klebsiella pneumoniae [22] = test: microbe, parasite or virus in culture
# Staphylococcus aureus [23] = test: The compound was tested for its antimicrobial activity against Staphylococcus aureus CMX 68613 (Sa) strain; summary of the method: as §3
# Klebsiella aerogenes [24] = test: The compound was tested for its antimicrobial activity against Enterobacter aerogenes ATCC 13048 (Ea) strain; summary of the method: as §3
# Pseudomonas aeruginosa [25] = test: The compound was tested evaluated for its antimicrobial activity against Pseudomonas aeruginosa A5007 (Pa(5)) strain; summary of the method: as §1
# [26] = system: Staphylococcus epidermidis; test: as §4; summary of the method: as §3; remark: listed apart in the source
# [27] = Pseudomonas aeruginosa, read-out: MIC
# [28] = Streptococcus pyogenes, read-out: MIC
# [29] = Enterococcus faecium, ATCC 8043, read-out: MIC
# [30] = Staphylococcus aureus, ATCC 6538P, read-out: MIC
# [31] = Escherichia coli, read-out: MIC
# [32] = Staphylococcus aureus, read-out: MIC
# [33] = Klebsiella aerogenes, ATCC 13048, read-out: MIC
Compound,MIC (Klebsiella pneumoniae [4]) [µg/mL],MIC (Pseudomonas aeruginosa [7]) [µg/mL],MIC (Acinetobacter [13]) [µg/mL],MIC (Micrococcus luteus [14]) [µg/mL],MIC (Klebsiella aerogenes [1]) [µg/mL],Ki (Escherichia coli [2]; Escherichia coli) [µg/mL],Ki (Micrococcus luteus [5]; Micrococcus luteus) [µg/mL],MIC (Pseudomonas aeruginosa [6]; [27]) [µg/mL],MIC (Streptococcus pyogenes [8]; [28]) [µg/mL],MIC (Staphylococcus aureus [9]) [µg/mL],MIC (Enterococcus faecium [10]; [29]) [µg/mL],MIC [11] [µg/mL],MIC (Staphylococcus aureus [12]; [30]) [µg/mL],MIC [16] [µg/mL],MIC (Escherichia coli [21]; [31]) [µg/mL],Ki (Micrococcus luteus [5]) [µg/mL],MIC (Staphylococcus aureus [23]; [32]) [µg/mL],MIC (Klebsiella aerogenes [24]; [33]) [µg/mL],MIC (Pseudomonas aeruginosa [25]) [µg/mL],MIC [26] [µg/mL],further results
O=C(O)c1cn(-c2ccccc2)c2cc(N3CCNCC3)c(F)cc2c1=O,–,0.78,–,–,0.39,–,–,–,–,0.39,–,–,0.39,1.56,–,–,–,–,–,–,MIC (Escherichia coli [15]): 0.2 µg/mL; MIC (Streptococcus pyogenes [17]): 1.56 µg/mL; MIC (Enterococcus faecium [18]): 12.5 µg/mL; MIC (Acinetobacter [19]): 0.78 µg/mL; MIC (Pseudomonas aeruginosa [20]): 1.56 µg/mL
O=C(O)c1cn(C2CC2)c2cc(N3CCNCC3)c(F)cc2c1=O [CIPROFLOXACIN],–,–,3.1,1.56,–,0.9,38,0.05,0.39,–,0.39,–,0.2,–,–,–,0.2,0.05,0.1,0.2,–
CCn1cc(C(=O)O)c(=O)c2cc(F)c(N3CCNCC3)cc21 [NORFLOXACIN],0.1,–,6.2,–,0.2,1,72,0.39,3.1,–,0.78,1.56,0.78,–,0.1,–,0.78,–,0.39,–,–

# Second part, led by results:
MIC (Klebsiella pneumoniae [4]) [µg/mL],MIC (Pseudomonas aeruginosa [7]) [µg/mL],MIC (Acinetobacter [13]) [µg/mL],MIC (Micrococcus luteus [14]) [µg/mL],Compound,MIC (Klebsiella aerogenes [1]) [µg/mL],Ki (Escherichia coli [2]; Escherichia coli) [µg/mL],Ki (Micrococcus luteus [5]; Micrococcus luteus) [µg/mL],MIC (Pseudomonas aeruginosa [6]; [27]) [µg/mL],MIC (Streptococcus pyogenes [8]; [28]) [µg/mL],MIC (Staphylococcus aureus [9]) [µg/mL],MIC (Enterococcus faecium [10]; [29]) [µg/mL],MIC [11] [µg/mL],MIC (Staphylococcus aureus [12]; [30]) [µg/mL],MIC [16] [µg/mL],MIC (Escherichia coli [21]; [31]) [µg/mL],Ki (Micrococcus luteus [5]) [µg/mL],MIC (Staphylococcus aureus [23]; [32]) [µg/mL],MIC (Klebsiella aerogenes [24]; [33]) [µg/mL],MIC (Pseudomonas aeruginosa [25]) [µg/mL],MIC [26] [µg/mL],further results
3.1,> 50,6.2,0.39,O=C(O)c1cn(C2C[C@@H]2c2ccccc2)c2cc(N3CCNCC3)c(F)cc2c1=O (stereo partly specified),12.5,12.1,9.6,100,0.78,0.78,1.56,1.56,0.78,–,–,–,–,–,–,–,MIC (Escherichia coli [3]): 12.5 µg/mL
–,> 100,100,–,O=C(O)c1cn(C2C[C@H]2c2ccccc2)c2cc(N3CCNCC3)c(F)cc2c1=O (stereo in doubt; 5),–,14.2,–,100,3.1,–,6.2,–,3.1,3.1,50,38,3.1,50,–,–,MIC (Klebsiella pneumoniae [22]): 12.5 µg/mL; MIC (Pseudomonas aeruginosa [6]): 100 µg/mL
6.2,–,25,0.39,O=C(O)c1cn(C2C[C@H]2c2ccccc2)c2cc(N3CCNCC3)c(F)cc2c1=O (stereo in doubt; 14),–,–,–,–,–,–,–,–,–,–,–,13.7,–,–,> 100,1.56,MIC (Escherichia coli [21]): 25 µg/mL; Ki (Escherichia coli [2]): 15.2 µg/mL; MIC (Streptococcus pyogenes [8]): 1.56 µg/mL; MIC (Staphylococcus aureus [23]): 1.56 µg/mL; MIC (Enterococcus faecium [10]): 3.1 µg/mL; MIC (Staphylococcus aureus [12]): 1.56 µg/mL; MIC (Klebsiella aerogenes [24]): 50 µg/mL
